In the library only some 1.4% were active in any assay of this set; here they are far more common.
Furin inh – inhibitors of human furin | purified furin, fluorogenic substrate cleavage | inhibition, % at 20 µM or 30 µM | actives 0.061% (n = 220,000) | AID 463115; in the data active means inhibition above about 25%
thrombin 1536 – inhibitors of human thrombin; AID 1046; P00734; inhibition, % at 5 µM; actives 0.26% (n = 220,000); alpha-thrombin, Boc-VPR-AMC fluorogenic substrate cleavage;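 active means inhibition at or above 40%; inactive means inhibition below 40%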
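Test system: human alpha-thrombin; medium: pH 7.5 Tris-saline with Tween 20; times: reaction at room temperature; signal: AMC fluorescence at 355 nm excitation and 460 nm emission; also added: Boc-VPR-AMC substrate, 15 µM final; dosing: one concentration per compound, 5 µM, with 0.2% DMSO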
FXIa inh 1536 – blocks human coagulation factor XIa protease activity | purified FXIa, Boc-Glu-Ala-Arg-AMC fluorogenic substrate | inhibition, % at 5 µM | actives 0.14% (n = 220,000) | AID 798;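 active means inhibition of at least 40%; inactive means inhibition below 40%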;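 further: fluorescence of freed AMC excited at 355 nm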
m-calpain inh – inhibitors of pig calpain II | actives 0.37% (n = 220,000) | inhibition, % at 16 µM | purified calpain II, fluorogenic peptide substrate, 30 min | AID 1236;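 active means inhibition above about 50%, limit read from the data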
KLK5 inh – blocks human kallikrein 5 protease activity; Q9Y337; recombinant hK5, fluorogenic AMC substrate cleavage; inhibition, % at 5 µM; actives 0.59% (n = 210,000);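 active means inhibition of 40% or more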
FXIIa inh – blocks human coagulation factor XIIa protease activity. actives 0.3% (n = 220,000). inhibition, % at 5 µM. P00748. purified FXIIa, Boc-QGR-AMC fluorogenic substrate, 2 h; in the data active means inhibition above about 40%
Target sequence (P00748 20-372 limits assumed): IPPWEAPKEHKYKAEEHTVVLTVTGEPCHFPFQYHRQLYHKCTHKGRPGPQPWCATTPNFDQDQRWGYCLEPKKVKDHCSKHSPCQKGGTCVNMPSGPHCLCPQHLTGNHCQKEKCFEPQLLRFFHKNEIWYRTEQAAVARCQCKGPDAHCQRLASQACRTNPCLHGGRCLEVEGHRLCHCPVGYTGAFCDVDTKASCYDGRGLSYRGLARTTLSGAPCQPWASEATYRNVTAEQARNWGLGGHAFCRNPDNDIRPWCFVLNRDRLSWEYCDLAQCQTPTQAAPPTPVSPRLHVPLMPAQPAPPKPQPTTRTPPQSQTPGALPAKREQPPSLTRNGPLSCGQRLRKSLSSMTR
Target sequence (P00748 373-615 limits assumed): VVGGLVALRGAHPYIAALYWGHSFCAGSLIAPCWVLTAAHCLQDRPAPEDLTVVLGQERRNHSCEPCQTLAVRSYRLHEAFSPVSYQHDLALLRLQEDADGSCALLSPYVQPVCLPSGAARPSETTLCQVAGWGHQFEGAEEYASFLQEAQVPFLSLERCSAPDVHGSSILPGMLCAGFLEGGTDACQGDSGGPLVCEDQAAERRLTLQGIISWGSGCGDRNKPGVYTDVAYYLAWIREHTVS
Each line names hits and unclear results; the compound was inactive in the other large screens.

Cc1ccc(C2CC(c3ccc(Cl)cc3)n3nc(N)nc3N2)cc1 (centres undefined)	none
Cc1cc(NC(=O)COC(=O)C2CCN(S(=O)(=O)c3c(Cl)cccc3Cl)CC2)no1	FXIIa inh 43.2
O=C1C=C(Nc2ccc(O)cc2)C(=O)c2ccccc21	m-calpain inh 58
COC(=O)c1ccc(NC(=O)CC2C(=O)N(C)C(=S)N2Cc2ccc(S(N)(=O)=O)cc2)cc1 (centres undefined)	KLK5 inh 54
C=CCOC(=O)C1=C(C)Nc2[nH]c(=O)[nH]c(=O)c2C1c1ccccc1 (centres undefined)	FXIa inh 1536 67.3
CCc1c(C)nc2ccc(Br)cc2c1SCCC#N	none
COCCCNC(=O)c1cc2cc([N+](=O)[O-])cc(OC)c2oc1=O	none
CCCCc1c(C)nc2ccc(Br)cc2c1SCCC#N	thrombin 1536 99, KLK5 inh 47
COc1ccc(C(=O)c2oc3ccccc3c2N)cc1	none
OCC(CO)(CO)N=Cc1c(O)ccc2ccccc12	none
Cc1ccc(NC(=O)C(C)N2CCOCC2)c(C(=O)c2ccccc2)c1 (centres undefined)	KLK5 inh 42.5
CC(C)c1ccc(CNc2nc3nc4c(c(=O)n3[nH]2)CCC4)cc1	none
O=C(Nc1ccccc1)c1cccc(N2C(=O)CCC2=O)c1	KLK5 inh 63
CC1OC(O[C@H]2CC[C@]3(C)C4C=C[C@]56OC[C@@]7(CC[C@@H](C)[C@H](C)C75)[C@H](O)C[C@@]6(C)[C@]4(C)CC[C@H]3C2(C)C)C(OC2OC(CO)C(O)C(O)C2OC2OCC(O)C(O)C2O)C(O)C1O (some centres undefined)	thrombin 1536 55.2
Cc1cc(C)c(NC(=S)NC(=O)c2ccc(-c3ccccc3)cc2)c(C)c1	KLK5 inh 57
CCc1nc2ccccc2n1CC(C)C(=O)O (centres undefined)	none
COC(=O)c1cc(N2C(=O)C3C(C2=O)C2(C)C=CC3(C)O2)ccc1Cl (centres undefined)	thrombin 1536 104, KLK5 inh 44
COc1ccccc1NC(=O)c1csc2c1CCCC2	KLK5 inh 63
Cc1ccc(OCc2nnc(SCC(=O)c3ccccc3)n2Cc2ccco2)cc1	none
CN1C(=O)C(O)(c2sc(N)nc2-c2ccccc2)c2ccccc21 (centres undefined)	KLK5 inh 56
COc1ccc(Cn2nnnc2C(c2ccccc2Cl)N2CCC(C(N)=O)CC2)cc1 (centres undefined)	none
Cc1cc(C)nc(NS(=O)(=O)c2ccc(NC(=O)C3CC(=O)N(c4ccccc4)C3)cc2)n1 (centres undefined)	KLK5 inh 60
CCOC(=O)c1c(C)n(C)c2ccc(OC)c(NC(=O)CCN3CCC(Cc4ccccc4)CC3)c12	FXIa inh 1536 51.8
O=C1c2cccc(Sc3ccccc3)c2C(=O)c2c(Sc3ccccc3)cccc21	m-calpain inh 50.3
CCn1cnc2c1c(=O)n(CC(=O)N1CCc3ccccc31)c(=O)n2Cc1ccccc1	none
Cc1cc(-c2n[nH]c(=S)n2/N=C/c2cc([N+](=O)[O-])ccc2Cl)n[nH]1	KLK5 inh 47
Cc1cccc(N(CC(=O)N2CCCC2)S(=O)(=O)c2ccccc2)c1C	none
CSc1nnc(-c2cccs2)n1C	none
O=C(CN(Cc1cccs1)C(=O)CNS(=O)(=O)c1ccccc1)NCc1ccco1	KLK5 inh 89
Cc1ccc(OCC(=O)Nc2ccc(N3CCN(C(=O)c4ccc(C)cc4)CC3)cc2)cc1	none
NC(=O)NOCc1c(Cl)cccc1Cl	none
CCCOc1ccc(/C=N/NC(=O)C2CCCN2S(=O)(=O)c2ccc(Cl)cc2)cc1 (centres undefined)	KLK5 inh 49.4
COc1cc(C(=O)Nc2ccc(-c3nnc(-c4ccco4)o3)cc2)cc(OC)c1OC	Furin inh 30
Cc1ccc(/C=c2\sc3nc(-c4ccccc4Br)nn3c2=O)o1	thrombin 1536 103.5
C/C(=N\NC(=O)c1nn(C)c(C)c1Br)c1cccc(NC(=O)c2ccoc2C)c1	none
O=C(CN(Cc1ccccc1)C(=O)CSc1nnc(COc2ccccc2)o1)NC1CCCC1	none
O=C(CN1CCc2ccccc2C1)Nc1cccc(S(=O)(=O)N2CCCC2)c1	none
Cc1nc(/N=C(\N)Nc2ccccc2)nc2ccccc12	none (no result: m-calpain inh)
CS(=O)(=O)N1CCc2cc(C(=O)NC3CC3)ccc21	none
CCOc1cc(C(=O)Nc2ccc(S(=O)(=O)Nc3cc(C)on3)cc2)cc(OCC)c1OCC	none
NS(=O)(=O)c1ccc(CNC(=O)c2cc(-c3ccccc3)nc3ccccc23)cc1	none
N/C(=N\NC(=O)c1ccccc1)c1cc2ccccc2oc1=O	m-calpain inh 59.5
CC(C(=O)OCC(=O)Nc1ccc2c(c1)OCO2)N1C(=O)c2ccccc2C1=O (centres undefined)	none
O=C(CSc1cccc[n+]1[O-])c1cc(Cl)ccc1Cl	m-calpain inh 70
O=C(c1ccc(S(=O)(=O)NCC2CCCO2)cc1)N1CCc2ccccc21 (centres undefined)	none
Clc1ccc(C2CSc3c4ncnc-4ncn32)cc1 (centres undefined)	KLK5 inh 46.0
